ChEMBL document CHEMBL1782044, “Aspartic vinyl sulfones: inhibitors of a caspase-3-dependent pathway” (Eur J Med Chem, 2011)
The source made the active and inactive calls. No cut-off for these calls is given here.

Legend:
[1] = tested on: Saccharomyces cerevisiae; assay: Growth stimulation in Saccharomyces cerevisiae CG379 transformed with empty vector at 5 to 100 uM after 2 days; assay type: organism-based; settings: in vivo, 48 h
[2] = tested on: Saccharomyces cerevisiae; assay: Growth stimulation in Saccharomyces cerevisiae CG379 transformed with empty vector at 5 to 50 uM after 2 days; assay type: organism-based; settings: in vivo, 48 h
[3] = target: T1, Caspase-3 (Homo sapiens) (UniProt P42574); assay: Inhibition of human recombinant caspase-3 assessed as fluorescent 7-amido-4-methylcoumarin release using Ac-DEVD-AMC as peptide substrate at <200 uM by fluorometric assay
T1 sequence (whole entry): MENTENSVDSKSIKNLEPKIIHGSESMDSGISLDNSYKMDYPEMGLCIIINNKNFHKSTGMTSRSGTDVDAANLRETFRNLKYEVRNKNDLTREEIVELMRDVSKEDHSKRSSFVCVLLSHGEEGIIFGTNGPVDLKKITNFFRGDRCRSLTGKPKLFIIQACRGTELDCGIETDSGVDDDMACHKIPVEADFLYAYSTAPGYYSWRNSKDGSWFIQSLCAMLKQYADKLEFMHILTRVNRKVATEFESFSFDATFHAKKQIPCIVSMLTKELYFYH
Summary of the method: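 Recombinant human caspase-3 (stock 10 U/ml in assay buffer) mixed with inhibitor at various concentrations. Reaction started with AMC substrate at 200 (final). Buffer was 20 mM HEPES, 2 mM EDTA, 0.1% CHAPS, 5 mM DTT, pH 7.4. AMC release followed continuously at 37 °C by fluorescence, excitation 360 nm and emission 460 nm. IC50 determined.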

Structure (SMILES) | Activity [1] [%] | inhibition [3] | also measured
CC(C)[C@H](NC(=O)OCC1c2ccccc2-c2ccccc21)C(=O)N[C@H](/C=C/S(=O)(=O)c1ccccc1)CC(=O)O | 1.3 |  | 
CC[C@H](C)[C@H](NC(=O)OCc1ccccc1)C(=O)N[C@H](/C=C/S(=O)(=O)c1ccccc1)CC(=O)O | 1.9 |  | 
CC(=O)N[C@@H](CC(=O)O)C(=O)N[C@@H](CCC(=O)O)C(=O)N[C@H](C(=O)N[C@@H](CC(=O)O)C(=O)CCl)C(C)C |  |  | Activity [2]: 1.7%
O=C(O)C[C@@H](/C=C/S(=O)(=O)c1ccccc1)NC(=O)OCC1c2ccccc2-c2ccccc21 | 2.8 |  | 
C[C@H](NC(=O)OCc1ccccc1)C(=O)N[C@H](/C=C/S(=O)(=O)c1ccccc1)CC(=O)O |  | inactive | 
CC[C@H](C)[C@H](NC(=O)OCC1c2ccccc2-c2ccccc21)C(=O)N[C@H](/C=C/S(=O)(=O)c1ccccc1)CC(=O)O |  | inactive | 
CS(=O)(=O)/C=C/[C@H](CC(=O)O)NC(=O)OCC1c2ccccc2-c2ccccc21 | 1.7 |  | 
C[C@H](NC(=O)OCc1ccccc1)C(=O)N[C@H](/C=C/S(C)(=O)=O)CC(=O)O |  | inactive | 
C[C@H](NC(=O)OCC1c2ccccc2-c2ccccc21)C(=O)N[C@H](/C=C/S(=O)(=O)c1ccccc1)CC(=O)O |  | inactive | 
CC[C@H](C)[C@H](NC(=O)OCC1c2ccccc2-c2ccccc21)C(=O)N[C@H](/C=C/S(C)(=O)=O)CC(=O)O |  | inactive | 
CC(C)[C@H](NC(=O)OCC1c2ccccc2-c2ccccc21)C(=O)N[C@H](C(=O)N[C@H](/C=C/S(C)(=O)=O)CC(=O)O)C(C)C |  | inactive | 
CC[C@H](C)[C@H](NC(=O)OCc1ccccc1)C(=O)N[C@H](/C=C/S(C)(=O)=O)CC(=O)O | -3.3 |  | 
C[C@H](NC(=O)OCC1c2ccccc2-c2ccccc21)C(=O)N[C@H](/C=C/S(C)(=O)=O)CC(=O)O |  | inactive | 
CC(C)[C@H](NC(=O)OCC1c2ccccc2-c2ccccc21)C(=O)N[C@H](/C=C/S(C)(=O)=O)CC(=O)O | -7 |  | 
CC(C)[C@H](NC(=O)OCc1ccccc1)C(=O)N[C@H](/C=C/S(C)(=O)=O)CC(=O)O | -1 |  | 
CC(C)[C@H](NC(=O)OCC1c2ccccc2-c2ccccc21)C(=O)N[C@H](C(=O)N[C@H](/C=C/S(=O)(=O)c1ccccc1)CC(=O)O)C(C)C |  | inactive | 
